Laboratory results taken from ChEMBL document CHEMBL3046615, “Isolation of nematicidal compounds from Tagetes patula L. yellow flowers: structure-activity relationship studies against cyst nematode Heterodera zeae infective stage larvae” (2011).
Active and inactive are the calls of the source. The calls are words filed in the database; no cut-off is given here.

How the values were obtained:
Heterodera zeae [1] = test: Nematicidal activity against Heterodera zeae infective stage larvae assessed as nematode mortality at 0.25% under light conditions measured 48 hr post dose by stereoscopic microscopy; assay type: functional
Method in brief: (§1)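 Freshly hatched H. zeae second-stage juveniles, 100 per Petri plate, three replicates. Samples in MeOH, DMSO or water were tested in glass cavity blocks; petroleum ether samples were dried onto the block and larvae transferred on agar pieces. Percentages are dilutions of 30 mg/mL stocks (extracts/fractions) or 1 mg/mL stocks (pure compounds). Incubated at 28 ± 2 °C in light or dark box; mortality averaged over three replicates.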

Heterodera zeae [2] = test: Nematicidal activity against Heterodera zeae infective stage larvae assessed as nematode mortality at 0.25% under dark conditions measured 5 to 60 min post dose by stereoscopic microscopy; assay type: functional, organism-based
Method in brief: (§2)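 H. zeae freshly hatched second-stage juveniles, 100 per plate, three replicates, at 28 ± 2 °C under light or in a dark box. Dilutions are % of a stock: 30 mg/mL for extracts/fractions, 1 mg/mL for pure compounds. Methanol-, DMSO- or water-soluble samples were tested in glass cavity blocks. Petroleum ether-soluble samples were air-dried in the block and covered with agar pieces bearing cultured larvae. Mortality was followed over 5–60 min; each value is the mean of three experiments.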

Heterodera zeae [3] = test: Nematicidal activity against Heterodera zeae infective stage larvae assessed as nematode mortality at 0.25% under dark conditions measured 48 hr post dose by stereoscopic microscopy; assay type: functional; method in brief: as §1
Heterodera zeae [4] = test: Nematicidal activity against Heterodera zeae infective stage larvae assessed as nematode mortality at 0.5% under dark conditions measured 5 to 60 min post dose by stereoscopic microscopy; assay type: functional, organism-based; method in brief: as §2
Heterodera zeae [5] = test: Nematicidal activity against Heterodera zeae infective stage larvae assessed as nematode mortality at 0.125% under light conditions measured 24 hr post dose by stereoscopic microscopy; assay type: functional; method in brief: as §1
Heterodera zeae [6] = test: Nematicidal activity against Heterodera zeae infective stage larvae assessed as nematode mortality at 0.125% under dark conditions measured 5 to 60 min post dose by stereoscopic microscopy; assay type: functional, organism-based; method in brief: as §2
Heterodera zeae [7] = test: Nematicidal activity against Heterodera zeae infective stage larvae assessed as nematode mortality at 2% under light conditions measured 5 to 60 min post dose by stereoscopic microscopy; assay type: functional, organism-based; method in brief: as §2
Heterodera zeae [8] = test: Nematicidal activity against Heterodera zeae infective stage larvae assessed as nematode mortality at 2% under dark conditions measured 24 hr post dose by stereoscopic microscopy; assay type: functional; method in brief: as §1
Heterodera zeae [9] = test: Nematicidal activity against Heterodera zeae infective stage larvae assessed as nematode mortality at 0.125% under dark conditions measured 24 hr post dose by stereoscopic microscopy; assay type: functional; method in brief: as §1
Heterodera zeae [10] = test: Nematicidal activity against Heterodera zeae infective stage larvae assessed as nematode mortality at 0.25% under light conditions measured 5 to 60 min post dose by stereoscopic microscopy; assay type: functional, organism-based; method in brief: as §2
Heterodera zeae [11] = test: Nematicidal activity against Heterodera zeae infective stage larvae assessed as nematode mortality at 5% under dark conditions measured 5 to 60 min post dose by stereoscopic microscopy; assay type: functional, organism-based; method in brief: as §2
Heterodera zeae [12] = test: Nematicidal activity against Heterodera zeae infective stage larvae assessed as nematode mortality at 1% under dark conditions measured 5 to 60 min post dose by stereoscopic microscopy; assay type: functional, organism-based; method in brief: as §2
Heterodera zeae [13] = test: Nematicidal activity against Heterodera zeae infective stage larvae assessed as nematode mortality at 0.25% under light conditions measured 24 hr post dose by stereoscopic microscopy; assay type: functional; method in brief: as §1
Heterodera zeae [14] = test: Nematicidal activity against Heterodera zeae infective stage larvae assessed as nematode mortality at 2% under light conditions measured 24 hr post dose by stereoscopic microscopy; assay type: functional; method in brief: as §1
Heterodera zeae [15] = test: Nematicidal activity against Heterodera zeae infective stage larvae assessed as nematode mortality at 0.125% under light conditions measured 48 hr post dose by stereoscopic microscopy; assay type: functional; method in brief: as §1
Heterodera zeae [16] = test: Nematicidal activity against Heterodera zeae infective stage larvae assessed as nematode mortality at 0.5% under dark conditions measured 24 hr post dose by stereoscopic microscopy; assay type: functional; method in brief: as §1
Heterodera zeae [17] = test: Nematicidal activity against Heterodera zeae infective stage larvae assessed as nematode mortality at 1% under light conditions measured 5 to 60 min post dose by stereoscopic microscopy; assay type: functional, organism-based; method in brief: as §2
Heterodera zeae [18] = test: Nematicidal activity against Heterodera zeae infective stage larvae assessed as nematode mortality at 5% under light conditions measured 5 to 60 min post dose by stereoscopic microscopy; assay type: functional, organism-based; method in brief: as §2
Heterodera zeae [19] = test: Nematicidal activity against Heterodera zeae infective stage larvae assessed as nematode mortality at 1% under dark conditions measured 24 hr post dose by stereoscopic microscopy; assay type: functional; method in brief: as §1
Heterodera zeae [20] = test: Nematicidal activity against Heterodera zeae infective stage larvae assessed as nematode mortality at 5% under light conditions measured 24 hr post dose by stereoscopic microscopy; assay type: functional; method in brief: as §1
Heterodera zeae [21] = test: Nematicidal activity against Heterodera zeae infective stage larvae assessed as nematode mortality at 0.125% under dark conditions measured 48 hr post dose by stereoscopic microscopy; assay type: functional; method in brief: as §1
Heterodera zeae [22] = test: Nematicidal activity against Heterodera zeae infective stage larvae assessed as nematode mortality at 0.5% under light conditions measured 24 hr post dose by stereoscopic microscopy; assay type: functional; method in brief: as §1
Heterodera zeae [23] = test: Nematicidal activity against Heterodera zeae infective stage larvae assessed as nematode mortality at 0.25% under dark conditions measured 24 hr post dose by stereoscopic microscopy; assay type: functional; method in brief: as §1
Heterodera zeae [24] = test: Nematicidal activity against Heterodera zeae infective stage larvae assessed as nematode mortality at 5% under dark conditions measured 24 hr post dose by stereoscopic microscopy; assay type: functional; method in brief: as §1
Heterodera zeae [25] = test: Nematicidal activity against Heterodera zeae infective stage larvae assessed as nematode mortality at 1% under light conditions measured 24 hr post dose by stereoscopic microscopy; assay type: functional; method in brief: as §1
Heterodera zeae [26] = test: Nematicidal activity against Heterodera zeae infective stage larvae assessed as nematode mortality at 2% under dark conditions measured 5 to 60 min post dose by stereoscopic microscopy; assay type: functional, organism-based; method in brief: as §2
Heterodera zeae [27] = test: Nematicidal activity against Heterodera zeae infective stage larvae assessed as nematode mortality at 0.125% under light conditions measured 5 to 60 min post dose by stereoscopic microscopy; assay type: functional, organism-based; method in brief: as §2
Heterodera zeae [28] = test: Nematicidal activity against Heterodera zeae infective stage larvae assessed as nematode mortality at 0.5% under light conditions measured 5 to 60 min post dose by stereoscopic microscopy; assay type: functional, organism-based; method in brief: as §2

In the case of `CNC(=O)Oc1cccc2c1OC(C)(C)C2` [CARBOFURAN], the mortality (Heterodera zeae [1]) is reported as 100%, the Activity (Heterodera zeae [2]) is reported as “inactive” and the mortality (Heterodera zeae [3]) is reported as 100%. For the same compound, the Activity (Heterodera zeae [4]) was “inactive”, the mortality (Heterodera zeae [5]) was 40% and the Activity (Heterodera zeae [6]) was “inactive”. The Activity (Heterodera zeae [7]) was “inactive”, the mortality (Heterodera zeae [8]) was 100% and the mortality (Heterodera zeae [9]) was 60%. For the same compound, the Activity (Heterodera zeae [10]) was “inactive”, the Activity (Heterodera zeae [11]) was “inactive” and the Activity (Heterodera zeae [12]) was “inactive”. The mortality (Heterodera zeae [13]) was 80%, the mortality (Heterodera zeae [14]) was 100% and the mortality (Heterodera zeae [15]) was 100%. For the same compound, the mortality (Heterodera zeae [16]) was 100%, the Activity (Heterodera zeae [17]) was “inactive” and the Activity (Heterodera zeae [18]) was “inactive”. The mortality (Heterodera zeae [19]) was 100%, the mortality (Heterodera zeae [20]) was 100% and the mortality (Heterodera zeae [21]) was 100%. The mortality (Heterodera zeae [22]) was 100%, the mortality (Heterodera zeae [23]) was 80% and the mortality (Heterodera zeae [24]) was 100%. The mortality (Heterodera zeae [25]) was 100%, the Activity (Heterodera zeae [26]) was “inactive” and the Activity (Heterodera zeae [27]) was “inactive”. For the same compound, the Activity (Heterodera zeae [28]) was “inactive”.
